Our source for the IC50 values is ChEMBL document CHEMBL1128578, “Synthesis and cytotoxicity of novel lignans” (J Med Chem, 1995).

Bounds are passed on as bounds.

In assay [1] the test system is GLC4 cell line. The experiment in a line: Cytotoxic effect against GLC4 (human small cell lung carcinoma cell line) using the microculture tetrazolium (MTT) assay based on continuous incubation. In kind it is functional. The gist of the method:
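GLC4 cells in exponential growth (>90% viable by trypan blue) seeded at 3750/well in RPMI 1640 + 10% FCS; compounds from 200× DMSO stocks, final DMSO ≤0.25%, top concentration 100 μM, present continuously for 4 days at 37 °C, 5% CO2. MTT added for 3 h 45 min, formazan dissolved in DMSO, absorbance 520 nm; IC50 = 50% growth inhibition; n=3 separate experiments.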

Assay [2] deals with GLC4 cell line. The experiment in a line: Cytotoxic effect against GLC4 (human small cell lung carcinoma cell line) using the microculture tetrazolium (MTT) assay based on 2 hr incubation. In kind it is functional. In a few lines:
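GLC4 SCLC cells (suspension, RPMI 1640 + 10% heat-inactivated FCS, 37 °C, 5% CO2), exponential phase, >90% viable; 3750 cells/well. Compounds diluted from 200× DMSO stocks (≤0.25% DMSO final), up to 100 μM; exposed 2 h, washed three times, then cultured 4 days. MTT 3 h 45 min, formazan in DMSO, A520; IC50 from % growth inhibition, triplicate separate experiments.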

For `COc1cc([C@@H]2c3cc4c(cc3[C@H](O)[C@H]3COC(=O)[C@H]23)OCO4)cc(OC)c1O`, the IC50 in assay [1] (Homo sapiens, GLC4) is 0.03 µM; in assay [2] (Homo sapiens, GLC4, 2 h) it was 3.1 µM.
The like results for `COc1cc([C@@H]2c3cc4c(c(OC)c3[C@H](O)[C@H]3COC(=O)[C@H]23)OCO4)cc(OC)c1OC` were, in that order, 0.06 µM and 0.25 µM.
Turning to `CC1CCC(C(C)C)C(O[C@@H]2OC(=O)[C@H](Cc3ccc4c(c3)OCO4)[C@H]2Cc2ccc3c(c2)OCO3)C1` (stereo partly drawn), it took 44 µM to reach half-maximal inhibition in assay [1] (Homo sapiens, GLC4) (IC50).
Still for that read-out and setting: with `COc1cc(C[C@H]2C(=O)O[C@@H](OC3CC(C)CCC3C(C)C)[C@@H]2C(Sc2ccccc2)(Sc2ccccc2)c2ccc3c(c2)OCO3)ccc1OCc1ccccc1` (stereo partly drawn) the figure was greater than 100 µM.
Take `COc1cc([C@@H](O)[C@H]2C(=O)O[C@@H](OC3CC(C)CCC3C(C)C)[C@@H]2C(=O)c2ccc3c(c2OC)OCO3)cc(OC)c1OC` (stereo partly drawn): the IC50 stood at 1.7 µM in assay [1] (Homo sapiens, GLC4) and 7.2 µM in assay [2] (Homo sapiens, GLC4, 2 h).
`COc1cc([C@@H](O)[C@H]2C(=O)O[C@@H](OC3CC(C)CCC3C(C)C)[C@@H]2C2(c3ccc4c(c3OC)OCO4)SCCCS2)cc(OC)c1OCc1ccccc1` (stereo partly drawn) displayed an IC50 in assay [1] (Homo sapiens, GLC4) of 48 µM.
As for `COc1cc([C@@H](O)[C@H]2C(=O)O[C@@H](OC3CC(C)CCC3C(C)C)[C@@H]2C2(c3ccc4c(c3OC)OCO4)SCCCS2)cc(OC)c1OC` (stereo partly drawn), the IC50 in assay [1] (Homo sapiens, GLC4) stood at 8.8 µM; in assay [2] (Homo sapiens, GLC4, 2 h) it was 75 µM.
In turn, `O=C1C[C@@H](C2(c3ccc4c(c3)OCO4)SCCCS2)CO1` came in with an IC50 in assay [1] (Homo sapiens, GLC4) of 36 µM.
As to `CO[C@@H]1OC(=O)[C@H](Cc2ccc3c(c2)OCO3)[C@H]1C(Sc1ccccc1)(Sc1ccccc1)c1ccc2c(c1)OCO2`, the IC50 in assay [1] (Homo sapiens, GLC4) is greater than 100 µM.
Regarding `CC1CCC(C(C)C)C(O[C@@H]2OC(=O)[C@H](Cc3ccc4c(c3)OCO4)[C@H]2C(Sc2ccccc2)(Sc2ccccc2)c2ccc3c(c2)OCO3)C1` (stereo partly drawn), the half-inhibitory concentration (IC50) in assay [1] (Homo sapiens, GLC4) is 40 µM.
Consider `COc1cc([C@@H](O)[C@H]2C(=O)O[C@@H](OC3CC(C)CCC3C(C)C)[C@@H]2C2(c3ccc(O)c(O)c3OC)SCCCS2)cc(OC)c1OCc1ccccc1` (stereo partly drawn), for which the IC50 in assay [1] (Homo sapiens, GLC4) was 10 µM; in assay [2] (Homo sapiens, GLC4, 2 h), greater than 100 µM.
The like results for `COc1cc([C@@H]2c3cc4c(cc3[C@H](O[C@@H]3O[C@H](CO)[C@@H](O)[C@H](O)[C@H]3O)[C@H]3COC(=O)[C@H]23)OCO4)cc(OC)c1OC` were, in that order, 10 µM and 58 µM.
Turning to `COc1cc(C[C@H]2C(=O)OC[C@@H]2Cc2ccc3c(c2)OCO3)ccc1O`, the IC50 in assay [1] (Homo sapiens, GLC4) is 6.5 µM; in assay [2] (Homo sapiens, GLC4, 2 h), greater than 100 µM.
In turn, `COc1c(C2([C@@H]3CC(=O)O[C@H]3OC3CC(C)CCC3C(C)C)SCCCS2)ccc2c1OCO2` (stereo partly drawn) came in with an IC50 in assay [1] (Homo sapiens, GLC4) of 29 µM. This lies in the double-digit micromolar range.
`COc1ccc(C[C@H]2[C@H](OC3CC(C)CCC3C(C)C)OC(=O)[C@@H]2Cc2ccc(OC)c(OC)c2)cc1OC` (stereo partly drawn) gave an IC50 in assay [1] (Homo sapiens, GLC4) of 35 µM.
`COc1c(C2([C@H]3COC(=O)C3)SCCCS2)ccc2c1OCO2`: the IC50 in assay [1] (Homo sapiens, GLC4) came to 54 µM.
As to `COc1cc([C@@H]2c3cc4c(cc3C[C@H]3COC(=O)[C@@H]32)OCO4)cc(OC)c1OC` [DESOXYPODOPHYLLOTOXIN], the IC50 in assay [1] (Homo sapiens, GLC4) amounted to 0.008 µM; in assay [2] (Homo sapiens, GLC4, 2 h), 0.12 µM.
In the case of `COc1cc([C@@H]2c3cc4c(cc3[C@@H](O[C@@H]3O[C@@H]5CO[C@@H](C)O[C@H]5[C@H](O)[C@H]3O)[C@H]3COC(=O)[C@H]23)OCO4)cc(OC)c1O` [ETOPOSIDE], the IC50 in assay [1] (Homo sapiens, GLC4) came out at 0.82 µM; in assay [2] (Homo sapiens, GLC4, 2 h), 4 µM.
Turning to `COc1cc([C@@H]2c3cc4c(cc3[C@H](O)[C@H]3COC(=O)[C@H]23)OCO4)cc(OC)c1OC` [PODOFILOX], the IC50 in assay [1] (Homo sapiens, GLC4) is 0.06 µM; in assay [2] (Homo sapiens, GLC4, 2 h), 0.15 µM.
As for `COc1cc([C@@H]2c3cc4c(cc3[C@@H](O[C@@H]3O[C@@H]5CO[C@@H](c6cccs6)O[C@H]5[C@H](O)[C@H]3O)[C@H]3COC(=O)[C@H]23)OCO4)cc(OC)c1O` [TENIPOSIDE], the IC50 was found to be 0.48 µM in assay [1] (Homo sapiens, GLC4) and 2.8 µM in assay [2] (Homo sapiens, GLC4, 2 h).
On to CISPLATIN, for which the half-inhibitory concentration (IC50) stood at 1.1 µM in assay [1] (glc4) and 4.6 µM in assay [2] (glc4).

As a reminder, the IC50 is the midpoint of a concentration-inhibition curve.
